Reference: ChEMBL document CHEMBL4406810, “Modifications on the Amino-3,5-dicyanopyridine Core To Obtain Multifaceted Adenosine Receptor Ligands with Antineuropathic Activity” (J Med Chem, 2019)
The source made the active and inactive calls.

Legend:
[1] = Half life in Sprague-Dawley rat plasma at 1 uM by LC-MS/MS analysis; assay type: ADME, cell-free
Summary of the method: (§1)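 Analyte spiked at 1 µM into human plasma or heparinized Sprague-Dawley male rat plasma (or PBS). Incubated at 37°C for 0, 30, 60, 120 min in triplicate. Internal standard added, centrifuged, dried, reconstituted. Quantified by LC-MS/MS (ESI negative, MRM) against a 0–1 µM calibration. Half-life from concentration-time profile.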

[2] = tested on: CHO; test: Effect on cAMP level in wild-type CHO cells at 0.001 to 1 uM by alphascreen assay; assay type: functional, cell-based; details: Cricetulus griseus
Summary of the method: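 Compounds at 1 nM to 1 µM final concentrations. cAMP quantified with AlphaScreen kit. Four independent experiments, each in triplicate.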

[3] = target: T1, Adenosine receptor A1 (Homo sapiens, UniProt P30542); test: Displacement of [3H]DPCPX from human A1AR expressed in CHO cell membranes measured after 90 mins by scintillation counting method
T1 sequence (P30542 whole entry): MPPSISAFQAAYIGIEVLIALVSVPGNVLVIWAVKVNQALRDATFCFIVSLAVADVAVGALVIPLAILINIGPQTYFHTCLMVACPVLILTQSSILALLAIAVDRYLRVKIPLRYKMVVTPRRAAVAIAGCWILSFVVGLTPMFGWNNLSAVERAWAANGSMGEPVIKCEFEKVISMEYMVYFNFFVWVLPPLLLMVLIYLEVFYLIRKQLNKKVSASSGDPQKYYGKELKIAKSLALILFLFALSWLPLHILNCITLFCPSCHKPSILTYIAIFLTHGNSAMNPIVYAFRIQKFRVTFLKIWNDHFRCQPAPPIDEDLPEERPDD
Summary of the method: (§2)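 Nonspecific binding with 1 µM DPCPX. GF/B filtration and scintillation counting. Ki by Cheng–Prusoff. Inhibition % at 1 µM. Four experiments in triplicate.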

[4] = target: T2, Adenosine receptor A2a (Homo sapiens, UniProt P29274); test: Displacement of [3H]ZM241385 from human A2AR expressed in CHO cell membranes measured after 60 mins by scintillation counting method
Summary of the method: (§3)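 Nonspecific binding defined with 1 µM ZM241385. Filtered on GF/B, scintillation counted. Ki by Cheng–Prusoff. Percent inhibition at 1 µM. Four experiments in triplicate.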

[5] = target: T3, Adenosine receptor A3 (Homo sapiens) (UniProt P0DMS8); test: Displacement of [125I]ABMECA from human A3R expressed in CHO cell membranes at 1 uM measured after 120 mins by scintillation counting method relative to control
T3 sequence (whole entry): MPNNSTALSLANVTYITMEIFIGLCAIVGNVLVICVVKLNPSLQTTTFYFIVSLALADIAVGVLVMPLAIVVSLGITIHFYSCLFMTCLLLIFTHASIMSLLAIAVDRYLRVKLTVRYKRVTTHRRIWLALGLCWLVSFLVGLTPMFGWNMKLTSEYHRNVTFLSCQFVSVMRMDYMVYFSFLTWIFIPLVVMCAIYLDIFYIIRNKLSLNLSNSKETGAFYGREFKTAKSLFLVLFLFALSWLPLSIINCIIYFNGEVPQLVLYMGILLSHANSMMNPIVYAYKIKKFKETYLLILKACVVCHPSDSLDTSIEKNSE
Summary of the method: (§4)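 Nonspecific binding with 1 µM AB-MECA. GF/B filtration and counting. Ki via Cheng–Prusoff. Percent inhibition at 1 µM. Four experiments in triplicate.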

[6] = target: T4, Adenosine receptor A2b (Homo sapiens, UniProt P29275); test: Agonist activity at human A2B expressed in CHO cells assessed as stimulation of cAMP production by alphascreen assay; assay type: functional, cell-based
T4 sequence (P29275 whole entry): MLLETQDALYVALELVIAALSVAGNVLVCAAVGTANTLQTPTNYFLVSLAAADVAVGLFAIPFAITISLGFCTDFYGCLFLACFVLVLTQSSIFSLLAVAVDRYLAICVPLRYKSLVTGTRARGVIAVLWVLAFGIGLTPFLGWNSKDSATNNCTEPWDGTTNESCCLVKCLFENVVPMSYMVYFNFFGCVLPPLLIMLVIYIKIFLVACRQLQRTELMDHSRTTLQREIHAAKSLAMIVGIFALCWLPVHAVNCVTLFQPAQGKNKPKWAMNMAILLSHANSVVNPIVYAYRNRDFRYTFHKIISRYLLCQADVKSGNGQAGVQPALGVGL
Summary of the method: (§5)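 Compounds tested alone at final 1 nM to 1 µM. cAMP measured by AlphaScreen. Efficacy taken at 1 µM relative to NECA 1 µM (=100%). Four independent experiments in triplicate.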

[7] = target: T5, Adenosine receptor A2b (Homo sapiens) (UniProt P29275); test: Agonist activity at human A2B expressed in CHO cells assessed as stimulation of cAMP production at 1 uM by alphascreen assay relative to NECA; assay type: functional, cell-based; summary of the method: as §5
T5 sequence (whole entry): T4 sequence (P29275 whole entry)

[8] = target: T1, Adenosine receptor A1; test: Antagonist activity at human A1AR expressed in CHO cells assessed as suppression of CCPA-induced inhibition of forskolin-stimulated cAMP production by alphascreen assay; assay type: functional, cell-based
Summary of the method: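 hA1 CHO cells in HBSS with HEPES, Ro 20-1724 (phosphodiesterase inhibitor), BSA and adenosine deaminase. Forskolin 5 µM with CCPA 1 nM. […] AlphaScreen detection. IC50 and Emax by sigmoid fit. Four independent experiments in triplicate.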

[9] = target: T6, Adenosine receptor A1 (Homo sapiens) (UniProt P30542); test: Displacement of [3H]DPCPX from human A1AR expressed in CHO cell membranes at 1 uM measured after 90 mins by scintillation counting method relative to control; summary of the method: as §2
T6 sequence (whole entry): T1 sequence (P30542 whole entry)

[10] = target: T2, Adenosine receptor A2a; test: Displacement of [3H]ZM241385 from human A2AR expressed in CHO cell membranes at 1 uM measured after 60 mins by scintillation counting method relative to control; summary of the method: as §3
[11] = target: T5, Adenosine receptor A2b (Homo sapiens); test: Antagonist activity at human A2BR expressed in CHO cells assessed as inhibition of NECA-stimulated cAMP production at 1 uM by alphascreen assay relative to control; assay type: functional, cell-based
Summary of the method: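 Compounds added at 1 nM to 1 µM final, with percent inhibition read at 1 µM. AlphaScreen cAMP read-out. IC50 by sigmoid non-linear regression. Four independent experiments in triplicate.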

[12] = target: T1, Adenosine receptor A1; test: Inverse agonist activity at human A1AR expressed in CHO cells assessed as increase in forskolin-stimulated cAMP production by alphascreen assay; assay type: functional, cell-based
Summary of the method: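 Compounds at 1 nM to 1 µM. cAMP rise measured by AlphaScreen. EC50 from sigmoid fit. Four independent experiments in triplicate.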

[13] = target: T6, Adenosine receptor A1 (Homo sapiens); test: Inverse agonist activity at human A1AR expressed in CHO cells assessed as increase in forskolin-stimulated cAMP production by alphascreen assay relative to DPCPX; assay type: functional, cell-based
Summary of the method: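 Compounds at 1 nM to 1 µM. cAMP rise measured by AlphaScreen. EC50 from sigmoid fit. […] Four independent experiments in triplicate.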

[14] = target: T7, Adenosine receptor A3 (Homo sapiens, UniProt P0DMS8); test: Displacement of [125I]ABMECA from human A3R expressed in CHO cell membranes measured after 120 mins by scintillation counting method; summary of the method: as §4
T7 sequence (P0DMS8 whole entry): T3 sequence (whole entry)

[15] = tested on: Mus musculus; test: Antinociceptive activity in CD-1 albino mouse model of oxaliplatin-induced neuropathic pain assessed as increase in licking latency at 0.1 to 0.3 mg/kg, po treated on day 15 post oxaliplatin treatment and measured at 30 to 60 mins post dose by cold plate test; assay type: functional, organism-based
Summary of the method: (§6)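 Male CD-1 mice (22–25 g) given oxaliplatin 2.4 mg/kg i.p. in 5% glucose on days 1-2, 5-9 and 12-14. On day 15, single oral dose (test compounds in 1% CMC). Cold plate at 4 °C, latency to paw licking or lifting, 60 s cut-off, read 15–60 min post dose. 10 mice/group in two sets. ANOVA with Bonferroni.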

[16] = target: T2, Adenosine receptor A2a; test: Antagonist activity at human A2AR expressed in CHO cells assessed as inhibition of CGS21680-stimulated cAMP production by alphascreen assay; assay type: functional, cell-based
[17] = Half life in human plasma at 1 uM by LC-MS/MS analysis; assay type: ADME, cell-free; summary of the method: as §1
[18] = tested on: Mus musculus; test: Antinociceptive activity in CD-1 albino mouse model of oxaliplatin-induced neuropathic pain assessed as increase in licking latency at 10 mg/kg, po treated on day 15 post oxaliplatin treatment and measured at 15 to 60 mins post dose by cold plate test; assay type: functional, organism-based; summary of the method: as §6
[19] = tested on: Mus musculus; test: Antinociceptive activity in CD-1 albino mouse model of oxaliplatin-induced neuropathic pain assessed as increase in licking latency at 10 mg/kg, po treated on day 15 post oxaliplatin treatment and measured at 15 to 60 mins post dose in presence of nonspecific nAChR antagonist mecamylamine by cold plate test; assay type: functional, organism-based
Summary of the method: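 Oxaliplatin neuropathy in male CD-1 mice (2.4 mg/kg i.p., 10 injections, days 1-14). Day 15: mecamylamine 2 mg/kg i.p. or methyllycaconitine 6 mg/kg i.p. given 15 min before the oral dose. Cold plate (4 °C) licking/lifting latency with 60 s cut-off, measured over time after dosing. 10 mice/group, two sets.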

T2 sequence (P29274 whole entry): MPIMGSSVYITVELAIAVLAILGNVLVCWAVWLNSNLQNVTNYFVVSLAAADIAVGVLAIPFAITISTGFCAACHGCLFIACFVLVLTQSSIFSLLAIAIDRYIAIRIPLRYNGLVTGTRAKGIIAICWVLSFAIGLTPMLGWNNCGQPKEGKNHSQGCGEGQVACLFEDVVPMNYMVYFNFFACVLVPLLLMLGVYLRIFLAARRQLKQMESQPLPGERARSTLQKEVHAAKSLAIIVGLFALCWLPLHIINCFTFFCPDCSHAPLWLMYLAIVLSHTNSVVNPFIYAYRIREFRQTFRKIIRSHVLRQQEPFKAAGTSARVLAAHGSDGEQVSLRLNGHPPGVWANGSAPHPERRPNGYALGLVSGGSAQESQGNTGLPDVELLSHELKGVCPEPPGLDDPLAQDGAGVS

CCOC(=O)[C@H](CCc1ccccc1)N[C@@H](C)C(=O)N1CCC[C@H]1C(=O)O
half-life at 1 µM [1]: 0.367 h

N#Cc1c(NCc2ccccc2)nc(SCCO)c(C#N)c1-c1ccco1
Activity [2]: inactive
Ki [3]: 65 nM
Ki [4]: 461 nM
inhibition [5]: 14%
EC50 [6]: > 1000 nM
Efficacy [7]: 3%
IC50 [8]: 76 nM

N#Cc1c(N)nc(NCCO)c(C#N)c1-c1ccco1
Activity [2]: inactive
inhibition [9]: 20%
inhibition [10]: 18%
inhibition [5]: 17%
EC50 [6]: > 1000 nM
Efficacy [7]: 1%
inhibition [11]: 6%

N#Cc1c(N)nc(SCCO)c(C#N)c1-c1ccco1
Activity [2]: inactive
Ki [3]: 57 nM
inhibition [10]: 27%
inhibition [5]: 29%
EC50 [6]: > 1000 nM
Efficacy [7]: 7%
inhibition [11]: 33%
EC50 [12]: 128 nM
Emax [13]: 83%

N#Cc1c(N)nc(NCCO)c(C#N)c1-c1cccnc1
Activity [2]: inactive
inhibition [9]: 1%
inhibition [10]: 1%
inhibition [5]: 8%
EC50 [6]: > 1000 nM
Efficacy [7]: 1%

N#Cc1c(N)nc(SCc2cccc(C(=O)O)c2)c(C#N)c1-c1ccco1
Activity [2]: inactive
Ki [3]: 4.12 nM
Ki [4]: 581 nM
Ki [14]: 611 nM
EC50 [6]: > 1000 nM
Efficacy [7]: 1%
inhibition [11]: 12%
EC50 [12]: 8.92 nM
Emax [13]: 45%
Activity [15]: Active

N#Cc1c(Nc2ccc(I)cc2)nc(SCCO)c(C#N)c1-c1ccco1
Activity [2]: inactive
inhibition [9]: 10%
inhibition [10]: 1%
inhibition [5]: 8%
EC50 [6]: > 1000 nM
Efficacy [7]: 1%

N#Cc1c(N)nc(SCc2cccnc2)c(C#N)c1-c1ccco1
Activity [2]: inactive
Ki [3]: 1.42 nM
Ki [4]: 24 nM
Ki [14]: 948 nM
EC50 [6]: > 1000 nM
Efficacy [7]: 1%
EC50 [12]: 2.73 nM
Emax [13]: 47%
IC50 [16]: 83 nM

N#Cc1c(N)nc(SCc2ccncc2)c(C#N)c1-c1ccco1
Activity [2]: inactive
Ki [3]: 40 nM
Ki [4]: 114 nM
Ki [14]: 678 nM
EC50 [6]: > 1000 nM
Efficacy [7]: 14%
inhibition [11]: 40%

CCOC(=O)C(C)c1cccc(C(=O)c2ccccc2)c1 (stereo unspecified)
half-life at 1 µM [17]: 1.67 h

N#Cc1c(N)nc(SCCO)c(C#N)c1-c1ccoc1
Activity [2]: inactive
Ki [3]: 19 nM
inhibition [10]: 19%
inhibition [5]: 34%
EC50 [6]: 852 nM
Efficacy [7]: 32%
inhibition [11]: 38%
EC50 [12]: 58 nM
Emax [13]: 39%

N#Cc1c(NC2CC2)nc(SCCO)c(C#N)c1-c1ccco1
Activity [2]: inactive
Ki [3]: 89 nM
inhibition [10]: 30%
inhibition [5]: 30%
EC50 [6]: > 1000 nM
Efficacy [7]: 4%
IC50 [8]: 118 nM

Cn1c(=O)c2c(ncn2C)n(C)c1=O
Activity [18]: Active
Activity [19]: inactive
